Screening data deposited in PubChem by Johns Hopkins Ion Channel Center.
An excerpt weighted towards active compounds, which were near 3.5% of everything screened.
MrgX1 antag: blocks BAM8-22 activation of human MrgX1 receptor. Q96LB2. 1.3% of 310,000 active. B-score at 10 µM. MRGX1-HEK293 calcium flux, Fluo-4, BAM8-22 antagonism; stronger effect = lower value;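 active = calcium-response B-score plate-corrected more than 3 library SD below zero, starting fluorescence within 5 deviations, no agonist response on first addition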;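 note: peak minus trough fluorescence over baseline after final BAM8-22 challenge near maximal dose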
Target sequence (Q96LB2 whole entry, looked up): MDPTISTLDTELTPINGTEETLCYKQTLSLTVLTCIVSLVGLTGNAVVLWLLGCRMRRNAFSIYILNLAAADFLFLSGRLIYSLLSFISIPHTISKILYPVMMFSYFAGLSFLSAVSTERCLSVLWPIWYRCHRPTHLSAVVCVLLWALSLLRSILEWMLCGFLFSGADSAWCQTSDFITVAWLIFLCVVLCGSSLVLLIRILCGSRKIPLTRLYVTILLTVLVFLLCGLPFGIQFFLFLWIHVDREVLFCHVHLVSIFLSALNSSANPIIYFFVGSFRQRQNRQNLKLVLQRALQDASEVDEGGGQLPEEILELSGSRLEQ
RGS4 act: RGS4 potentiation or activation | HEK293 M3R/inducible RGS4, carbachol calcium flux Fluo4; stronger effect = lower value | B-score at 10 µM | 0.92% of 310,000 active | AID 463111;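 active = B-score of the integrated calcium signal more than 4 SD below the library mean, with starting fluorescence not abnormally high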;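 note: negative B-score means reduced calcium response which marks RGS4 activation or potentiation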
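Material: M3R-expressing HEK293 line, RGS4 induced by doxycycline | Schedule: Overnight RGS4 induction, 30 min dye load 37 °C, 20 min compound RT | Measured by: Fluo4 fluorescence kinetic imaging of calcium | Read-out: Integrated calcium ratio converted to B score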
MrgX1 agonist: human MrgX1 receptor agonism, primary screen; Q96LB2; MrgX1-HEK293 cells, Fluo-4 calcium fluorescence, agonist mode; stronger effect = higher value; B-score at 10 µM; 0.44% of 310,000 active; AID 588627;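 active = calcium response B-score plate-corrected fluorescence ratio at least 3 library SD, with starting fluorescence B-score inside 5 SD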
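times = overnight plating, then 30 min 37 °C plus 30 min room-temperature dye loading | assay system = stable human MrgX1 HEK293 cell line | input = fifteen thousand cells per well | signal = kinetic calcium dye fluorescence, Fluo-4 NW | dosing = compound delivered in addition one of three | read-out = B-scored fluorescence response ratio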
MrgX1 allo act: human MrgX1 positive allosteric modulation, primary screen. Q96LB2. MrgX1-HEK293, Fluo-4 calcium flux, FDSS; stronger effect = higher value. B-score at 10 µM. 0.63% of 310,000 active;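 active = plate-corrected calcium response at least 3 library SD above typical, normal starting fluorescence, not activating the receptor alone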;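 note: compound read alongside a low EC10 to EC30 dose of BAM8-22 agonist; peak minus trough fluorescence over baseline measured at the second addition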
RGS4 inh: inhibitors of human RGS4; HEK293 M3R/RGS4 inducible, Fluo-4 calcium flux; stronger effect = higher value; triggered by carbachol at its EC20; P49798; 0.45% of 310,000 active; B-score at 10 µM;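 active = B-score, a plate-corrected calcium signal, over three deviations above library mean, with baseline fluorescence within five deviations of library mean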;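 note: RGS4 expression induced by doxycycline in cells with stable M3 receptor; B-score is computed from the integrated fluorescence ratio over baseline after carbachol; higher B-score means a larger calcium signal and so more RGS4 inhibition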
Target sequence (P49798 whole entry, looked up): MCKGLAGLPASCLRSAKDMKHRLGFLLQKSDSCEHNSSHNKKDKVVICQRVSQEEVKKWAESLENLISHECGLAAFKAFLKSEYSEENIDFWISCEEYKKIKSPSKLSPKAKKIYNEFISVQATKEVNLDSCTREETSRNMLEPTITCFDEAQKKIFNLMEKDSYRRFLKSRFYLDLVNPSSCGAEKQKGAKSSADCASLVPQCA
MrgX1 ag reconf: reconfirmed activator of human MrgX1 receptor signaling; shares compounds with MrgX1 agonist; MrgX1-HEK293, Fluo-4 calcium fluorescence, FDSS; activation, % at 10 µM; 78% of 600 active; AID 602412;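 active = calcium signal rise, corrected for plate position, at least 3 library SD high, with starting brightness within 5 such deviations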; note: reference of the scale not given here
HEK293 Ca flux: MrgX1 antagonist counter-screen hit in parental HEK293 cells; Fluo-4 calcium fluorescence, FDSS; shares compounds with MrgX1 antag; 2% of 4,000 active; fluorescence ratio F(max-min)/F0 at 10 µM;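 active = duplicate-averaged calcium fluorescence ratio at least three times the standard deviation of buffer wells, a nonspecific response in parental cells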
HEK293 Ca counter: counter-screen for MrgX1 allosteric activators: effect in parental HEK293 cells. shares compounds with MrgX1 antag. parental HEK293 calcium flux, Fluo-4 fluorescence ratio; stronger effect = higher value. fluorescence ratio F(max-min)/F0 at 10 µM. 0.4% of 4,000 active. AID 624114;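 active = calcium fluorescence ratio, averaged over duplicates, at least 3 SD of the buffer-well ratio, meaning a nonspecific response in receptor-free cells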;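 note: untransfected parental HEK293 lacking MrgX1 used as counterscreen for MrgX1 allosteric activators; fluorescence change taken during the second addition on a kinetic imager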
HEK293 Ca cntr2: MrgX1 activator counter-screen hit in parental HEK293 cells; fluorescence ratio F(max-min)/F0 at 10 µM; shares compounds with MrgX1 antag; Fluo-4 calcium fluorescence (FDSS); stronger effect = higher value; 8.7% of 4,000 active;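 active = calcium fluorescence ratio at least three times the spread of buffer wells, meaning a non-specific response in parental cells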
Numbers stand for hits.

Screening O=C(NNC(=S)NC(=O)c1ccccc1[N+](=O)[O-])c1ccc(Cl)cc1Cl returned MrgX1 antag inactive, RGS4 act inactive, MrgX1 agonist 71, MrgX1 allo act inactive, RGS4 inh inactive, MrgX1 ag reconf 218%, HEK293 Ca flux inactive, HEK293 Ca counter inactive and HEK293 Ca cntr2 inactive.
Screening C[N+](C)(C)CCOC(N)=O returned MrgX1 antag inactive, MrgX1 agonist 118, MrgX1 allo act inactive, MrgX1 ag reconf 547%, HEK293 Ca flux inactive, HEK293 Ca counter inactive and HEK293 Ca cntr2 112.
For Cc1ccc(C(=O)NC(=S)NNC(=O)c2ccccc2)cc1 the results were MrgX1 antag inactive, RGS4 act inactive, MrgX1 agonist 78, MrgX1 allo act inactive, RGS4 inh inactive, MrgX1 ag reconf 492%, HEK293 Ca flux inactive, HEK293 Ca counter inactive and HEK293 Ca cntr2 100.
`O=C(/C=C/c1ccccc1)Nc1nnc(-c2ccco2)o1` gave MrgX1 antag inactive, RGS4 act inactive, MrgX1 agonist inactive, MrgX1 allo act inactive and RGS4 inh inactive.
O=C(Cc1ccc(Cl)cc1)NNC(=S)NC(=O)c1cccs1 was read as MrgX1 antag inactive, RGS4 act inactive, MrgX1 agonist 122, MrgX1 allo act inactive, RGS4 inh inactive, MrgX1 ag reconf 316%, HEK293 Ca flux inactive, HEK293 Ca counter inactive and HEK293 Ca cntr2 68.
`O=C(O)c1cccnc1SCC(=O)N1CCCc2ccccc21` gave MrgX1 antag inactive, RGS4 act inactive, MrgX1 agonist 36, MrgX1 allo act inactive, RGS4 inh inactive, MrgX1 ag reconf inactive, HEK293 Ca flux inactive, HEK293 Ca counter inactive and HEK293 Ca cntr2 inactive.
Screening CC(=O)Cc1nsc(NC(=O)c2ccc(-c3ccc(Cl)cc3Cl)o2)n1 returned MrgX1 antag inactive, RGS4 act inactive, MrgX1 agonist inactive, MrgX1 allo act inactive and RGS4 inh inactive.
For CCOC(=O)c1c(NC(=O)c2ccccc2C(=O)O)sc2c1CCCC2 the results were MrgX1 antag inactive, RGS4 act inactive, MrgX1 agonist 34, MrgX1 allo act inactive, RGS4 inh inactive, MrgX1 ag reconf 192%, HEK293 Ca flux inactive, HEK293 Ca counter inactive and HEK293 Ca cntr2 inactive.
`COC(=O)c1ccc(Cn2nc(C)c([N+](=O)[O-])c2C)o1` gave MrgX1 antag inactive, RGS4 act inactive, MrgX1 agonist inactive, MrgX1 allo act inactive and RGS4 inh inactive.
Screening O=[N+]([O-])c1ccc(N/N=C/c2cccs2)nc1 returned MrgX1 antag inactive, RGS4 act inactive, MrgX1 agonist inactive, MrgX1 allo act inactive and RGS4 inh inactive.
Cc1nn(-c2ccccc2)c2c1C(c1ccc(F)cc1F)C(C#N)=C(N)O2 (stereo not drawn) was read as MrgX1 antag inactive, RGS4 act inactive, MrgX1 agonist 27, MrgX1 allo act inactive, RGS4 inh inactive, MrgX1 ag reconf 183%, HEK293 Ca flux inactive, HEK293 Ca counter inactive and HEK293 Ca cntr2 inactive.
For CCn1cnc2cc(NCc3ccc(Br)cc3)ccc21 the results were MrgX1 antag inactive, RGS4 act inactive, MrgX1 agonist 34, MrgX1 allo act inactive, RGS4 inh inactive, MrgX1 ag reconf 197%, HEK293 Ca flux inactive, HEK293 Ca counter inactive and HEK293 Ca cntr2 inactive.
Nc1nc(-c2ccc3c(c2)CCO3)cs1 was read as MrgX1 antag inactive, RGS4 act inactive, MrgX1 agonist 38, MrgX1 allo act inactive, RGS4 inh inactive, MrgX1 ag reconf 175%, HEK293 Ca flux inactive, HEK293 Ca counter inactive and HEK293 Ca cntr2 inactive.
For COc1ccc(-c2[nH]c(-c3ccccc3)nc2SCC(=O)NC2CCCC2)cc1 the results were MrgX1 antag inactive, RGS4 act inactive, MrgX1 agonist 29, MrgX1 allo act inactive, RGS4 inh inactive, MrgX1 ag reconf 208%, HEK293 Ca flux inactive, HEK293 Ca counter inactive and HEK293 Ca cntr2 46.
Screening O=C(NCCc1ccc(F)cc1)c1ccc2c(=O)n3c(nc2c1)CCC3 returned MrgX1 antag inactive, RGS4 act inactive, MrgX1 agonist 32, MrgX1 allo act inactive, RGS4 inh inactive, MrgX1 ag reconf 217%, HEK293 Ca flux inactive, HEK293 Ca counter inactive and HEK293 Ca cntr2 52.
`CCOC(=O)c1cc2c(ccn2C)n1Cc1ccc(C#N)cc1` gave MrgX1 antag inactive, RGS4 act inactive, MrgX1 agonist 27, MrgX1 allo act inactive, RGS4 inh inactive, MrgX1 ag reconf 132%, HEK293 Ca flux inactive, HEK293 Ca counter inactive and HEK293 Ca cntr2 inactive.
`CCOC(=O)c1c(CSCc2ccccc2)oc2ccc(O)c(CN(C)C)c12` gave MrgX1 antag inactive, RGS4 act inactive, MrgX1 agonist inactive, MrgX1 allo act inactive and RGS4 inh inactive.
O=C(Nc1cccc(-n2cccn2)c1)C1CCCN(Cc2ccccc2F)C1 (stereo not drawn) was read as MrgX1 antag inactive, RGS4 act inactive, MrgX1 agonist inactive, MrgX1 allo act inactive and RGS4 inh inactive.
Screening Cc1cc(Cl)ccc1OCC(O)CNCCc1ccc(S(N)(=O)=O)cc1 (stereo not drawn) returned MrgX1 antag inactive, RGS4 act inactive, MrgX1 agonist inactive, MrgX1 allo act inactive and RGS4 inh inactive.
C=CCOC(=O)C1=C(C)OC(N)=C(C#N)C1c1ccccc1F (stereo not drawn) was read as MrgX1 antag inactive, RGS4 act inactive, MrgX1 agonist 27, MrgX1 allo act inactive, RGS4 inh inactive, MrgX1 ag reconf 173%, HEK293 Ca flux inactive, HEK293 Ca counter inactive and HEK293 Ca cntr2 inactive.
Screening Fc1cccc(Nc2nc3ccccc3n3nnnc23)c1 returned MrgX1 antag inactive, RGS4 act inactive, MrgX1 agonist inactive, MrgX1 allo act inactive and RGS4 inh inactive.
For O=C(Nc1c[nH]c(=O)[nH]c1=O)c1ccccc1Cl the results were MrgX1 antag inactive, RGS4 act inactive, MrgX1 agonist inactive, MrgX1 allo act inactive and RGS4 inh inactive.
Cc1ccc(C(=O)NNC(=S)NC(=O)c2ccco2)cc1 was read as MrgX1 antag inactive, RGS4 act inactive, MrgX1 agonist 135, MrgX1 allo act inactive, RGS4 inh inactive, MrgX1 ag reconf 681%, HEK293 Ca flux inactive, HEK293 Ca counter inactive and HEK293 Ca cntr2 123.
For O=C(Nc1ccc(S(=O)(=O)NC2=NCCCCC2)cc1)c1ccc(Cl)cc1Cl the results were MrgX1 antag inactive, RGS4 act inactive, MrgX1 agonist inactive, MrgX1 allo act inactive and RGS4 inh inactive.
